hIAP activ: human IAP activators, primary screen, biochemical, luminescence, uHTS | Intestinal-type alkaline phosphatase (Homo sapiens), P09923 | activation factor at 10 µM | actives 0.16% (n = 330,000) | purified human IAP, CDP-Star luminescence, 30 min; stronger effect = higher value; 1 = vehicle-only enzyme, 0 = enzyme-free background;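 active = activation factor of the enzyme at least 2-fold when tested at 20 µM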
Target sequence (P09923 whole entry, looked up): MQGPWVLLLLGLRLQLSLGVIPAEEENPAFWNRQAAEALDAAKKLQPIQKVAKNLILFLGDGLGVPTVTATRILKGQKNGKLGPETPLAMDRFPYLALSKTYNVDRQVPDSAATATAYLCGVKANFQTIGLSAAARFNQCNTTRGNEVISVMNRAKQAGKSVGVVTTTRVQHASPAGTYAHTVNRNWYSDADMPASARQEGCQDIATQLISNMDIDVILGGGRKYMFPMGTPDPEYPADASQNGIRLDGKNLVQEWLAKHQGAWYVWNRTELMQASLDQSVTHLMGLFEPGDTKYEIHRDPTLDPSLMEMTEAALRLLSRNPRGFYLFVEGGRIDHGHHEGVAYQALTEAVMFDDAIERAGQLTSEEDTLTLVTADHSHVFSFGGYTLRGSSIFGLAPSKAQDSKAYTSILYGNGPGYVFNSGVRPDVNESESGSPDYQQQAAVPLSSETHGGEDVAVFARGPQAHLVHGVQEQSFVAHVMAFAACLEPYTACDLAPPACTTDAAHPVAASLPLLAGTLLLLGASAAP
bIAP activator: bovine intestinal alkaline phosphatase activators, primary screen, biochemical, bovine IAP, CDP-star luminescence. activation factor at 20 µM. actives 0.17% (n = 200,000). purified bovine IAP, 30 min; stronger effect = higher value; fold of DMSO-control signal, blank-subtracted. alkaline phosphatase, intestinal [Bos taurus];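 active = activation factor of 2 or more at 20 µM, a signal rise over negative controls twice the positive control's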
mIAP block: inhibitors of mouse IAP, primary screen, biochemical, luminescence, uHTS. intestinal alkaline phosphatase [Mus musculus]. purified mouse IAP, CDP-Star luminescence, 30 min. inhibition, % at 10 µM. actives 0.2% (n = 330,000);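 active = inhibition of at least 40% at 10 µM in the primary screen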
mIAP activ: activators of mouse IAP, primary screen, biochemical, luminescence, uHTS; muIAP, CDP-Star luminescence, 30 min; stronger effect = higher value; 1 = vehicle-only enzyme signal, 0 = enzyme-free wells; actives 0.24% (n = 330,000); activation factor at 10 µM; intestinal alkaline phosphatase [Mus musculus];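 active = activation factor of at least 2 at 20 µM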
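System: mouse IAP enzyme. Reagent: CDP-Star chemiluminescent phosphatase substrate. Benchmarks: DMSO wells, no-enzyme wells. Times: 30 min enzyme-substrate-compound incubation at room temperature. Detection: luminescence from enzymatic CDP-Star hydrolysis. Doses: test compounds delivered from DMSO solution.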
bIAP inh: bovine intestinal alkaline phosphatase inhibitors, primary screen, selectivity assay for TNAP inhibitor project, biochemical, bovine IAP, CDP-star luminescence. alkaline phosphatase, intestinal [Bos taurus]. purified bovine IAP, 30 min. 190,000 tested, under 10 active. inhibition, % at 20 µM. AID 1019, 2008;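 active = over 50% inhibition of intestinal alkaline phosphatase at 20 µM in the single-dose screen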
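Assay system: bovine IAP enzyme; medium: DEA buffer 100 mM, pH 9.8, with MgCl2 1.0 mM, ZnCl2 0.02 mM; doses: 20 µM single dose; incubation: enzyme reaction for 30 min at room temperature; detection: CDP-star luminescence signal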
hIAP inh: human IAP inhibitors, primary screen, biochemical, luminescence, uHTS. Intestinal-type alkaline phosphatase (Homo sapiens), P09923. purified IAP, CDP-Star luminescence, 30 min. inhibition, % at 10 µM. actives 0.12% (n = 330,000);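 active = inhibition reaching a set limit with compound at 10 µM in the primary screen, cut at about 35% in these data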
Hits are given with their value; 0 = inactive; - = no result given. The list is not random: actives were taken first. Their share in the collection is about 0.79%.

SMILES	hIAP activ	bIAP activator	mIAP block	mIAP activ	bIAP inh	hIAP inh
Cc1ccc(C(=O)NC(NC(=O)c2ccc(C)cc2)C(Cl)Cl)cc1	0	0	0	3.4	0	0
NC1=NC2(CCN(Cc3ccccc3)CC2)n2c(nc3ccccc32)N1	0	3.5	0	0	0	0
Cc1cc(C(=O)N2CCN(S(=O)(=O)c3ccccc3F)CC2)c(C)o1	0	0	0	0	0	0
COc1ccccc1C(=O)C1CCCN(C(=O)c2ccccn2)C1 (configuration not stated)	0	0	0	0	0	0
CC(=O)c1cccc(NC(=O)NC2CCCc3ccccc32)c1 (configuration not stated)	0	0	0	0	0	0
O=C(Nc1ccc(F)cc1)Nc1ccc(S(=O)(=O)N2CCCC2)cc1	0	-	0	0	-	0
Cc1csc(NC(=O)Nc2cccc(Cl)c2)n1	0	2.2	0	0	0	0
Cc1cc(OCCCCCn2ccnc2)cc(C)c1Cl	0	68.3	0	0	0	0
CN(CC1COc2ccccc2O1)C(=O)c1cccc(S(=O)(=O)N2CCCC2)c1 (configuration not stated)	0	-	0	0	-	0
O=C(CN(C(=O)Cn1nnc(-c2ccccc2F)n1)c1cccc2c1CCCC2)NCc1ccccc1	0	2.2	0	0	0	0
CCN(CC(=O)Nc1c(F)cccc1F)C(=O)C1CCN(S(=O)(=O)c2ccc(C)c(C)c2)CC1	0	-	0	0	-	0
COC(=O)c1ccc(NC(=O)Nc2ccc(F)c(Cl)c2)cc1	0	0	0	2.3	0	0
COc1ccc(Oc2nc(-c3cccnc3)nc3ccccc23)cc1	0	-	0	0	-	0
COC(=O)c1ccc(/C=N/NC(=O)CC(=O)NCc2cccnc2)cc1	0	0	0	0	0	0
COc1ccc2[nH]c(C(=O)N3CCN(Cc4ccccc4)CC3)cc2c1OC	0	-	0	0	-	0
COc1ccc(OCC(=O)N2CCN(C(=O)COc3ccc(Br)cc3)CC2)cc1	0	0	74	0	0	0
COc1ccc(-c2nn(-c3ccccc3)cc2C(=O)NCCCn2ccnc2)cc1	0	2.3	0	0	0	0
O=C(NCC(=O)N1CCN(c2ncccn2)CC1)c1ccccc1OC(F)F	0	-	0	0	-	0
Cc1csc(NC(=O)C(Cc2ccccc2)n2cccc2)n1 (configuration not stated)	0	0	43	0	0	0
COc1cccc(NC(=O)NC2CCN(Cc3nnnn3Cc3ccc4c(c3)OCO4)CC2)c1	0	-	0	2.5	-	0
CCOC(=O)C(CC)Sc1nc2c(c(=O)[nH]c(=O)n2C)n1CCc1ccccc1 (configuration not stated)	0	2.8	0	0	0	0
Cc1ccc2nc(C3CCN(CC(=O)Nc4ccc5c(c4)OCCO5)CC3)[nH]c2c1	0	2.1	0	0	0	0
Cc1ccccc1NC(=O)CN1CCC(NC(=O)Nc2ccccc2)CC1	0	2.3	0	0	0	0
CCCCC[C@@H](O)c1cc2ccccc2c(=O)o1	0	-	0	0	-	0
O=C(/C=C/c1ccco1)NC(=S)Nc1ccc(O)c(-c2nc3ccccc3s2)c1	0	0	53	0	0	0
SMILES	hIAP activ	bIAP activator	mIAP block	mIAP activ	bIAP inh	hIAP inh
COc1ccc(CNC(=S)Nc2ccc(F)c(Cl)c2)cc1OC	0	0	0	2.6	0	0
N=c1n(CC(=O)c2cccs2)c2ccccc2n1Cc1ccccc1	0	-	0	0	-	0
Cc1ccc(F)cc1NC(=S)NCCc1ccccc1	0	0	0	0	0	0
CCOc1ccc(NC(=O)CC(c2ccccc2)c2ccc(F)cc2)cc1 (configuration not stated)	0	0	0	2.2	0	0
Cc1ccc(NC(=O)Nc2ccc(F)cc2)cc1Cl	0	0	0	2	0	0
C[C@H]1CN([C@@H](C)CO)C(=O)c2cc(NC(=O)NC3CCCCC3)ccc2O[C@H]1CN(C)C(=O)Nc1ccc(C(F)(F)F)cc1	0	-	0	2.02	-	0
CC(=O)Nc1ccc(C2=NN(c3ccccc3)C(c3ccccc3)C2)cc1 (configuration not stated)	0	-	0	2.34	-	0
CC[n+]1c(/C=C/N(C)c2ccccc2)oc2ccc(Cl)cc21	0	0	0	0	0	0
Fc1ccc(CNC(=S)NCc2ccc(F)cc2)cc1	0	-	0	0	-	0
CC(=O)N1CCOc2ccc(S(=O)(=O)N3CCC(C(=O)Nc4ccc(F)cc4)CC3)cc21	0	-	0	0	-	0
CC(OC(=O)c1ccc(Cl)nc1)C(=O)NCc1ccc2c(c1)OCO2 (configuration not stated)	0	-	0	0	-	0
O=C(CCc1ccccc1Cl)Nc1cccc(S(=O)(=O)N2CCCC2)c1	0	-	0	0	-	0
CC1CCCN(C(C(=O)Nc2ccc3c(c2)OCO3)c2ccccc2)C1 (configuration not stated)	0	2.1	0	0	0	0
Cc1ccccc1NCC(=O)N/N=C/c1c(C)c(C(=O)c2ccc(Cl)cc2)n2ccccc12	0	0	0	0	0	0
CC(C)n1c(-c2ccc(N(C)C)cc2)nc2ccccc21	0	3.4	0	0	0	0
O=C(O)C1(O)C[C@H](O)C(O)[C@@H](O)C1 (some centres not stated)	0	-	0	0	-	0
COC(=O)c1cc(S(=O)(=O)NCC2CCN(CCc3cccs3)CC2)c[nH]1	0	-	0	0	-	0
COc1ccc(-c2nn(C)c3sc(C(=O)NCc4ccco4)cc23)cc1OC	0	3.5	0	0	0	0
N#CCc1ccc(NC(=O)Nc2cccc3ccccc23)cc1	0	-	0	2.1	-	0
O=C(Nc1nc(-c2ccccc2)cs1)Nc1ccc(F)cc1F	0	0	0	0	0	0
C[C@H](CO)N1C[C@H](C)[C@@H](CN(C)S(=O)(=O)c2ccccc2)Oc2ccc(NC(=O)Cc3ccccc3)cc2C1=O	0	-	0	0	-	0
COc1ccc(NC(=O)CCN2CCN(S(=O)(=O)c3ccc(Br)cc3)CC2)cc1	0	-	0	0	-	0
CCc1ccc(NC(=O)C(CC)Sc2nc3cc4c(cc3c(=O)n2Cc2ccco2)OCO4)cc1 (configuration not stated)	0	2.9	0	0	0	0
O=C(CCN=C1NS(=O)(=O)c2ccccc21)OCc1cccc(Cl)c1	0	-	0	0	-	0

From PubChem
